Assay results reported in ChEMBL document CHEMBL1152173, “Synthesis and in vitro evaluation of the antifungal activities of dihydropyrimidinones” (2008).
≈ marks a conversion by molar mass, not a printed value. Values belong to the compound of their own block, whether it stands above or below them. Calls of active or inactive are those of the source. The calls are words filed in the database; no cut-off is given here.

Experiments:
Trichoderma hamatum [1] = assay: Antifungal activity against Trichoderma hamatum assessed as radial growth at 0.5% after 72 hrs by poison food technique of Flack relative to control; format: functional
Aspergillus niger [2] = assay: Antifungal activity against Aspergillus niger assessed as radial growth at 3% after 72 hrs by poison food technique of Flack relative to control; format: functional
Trichoderma hamatum [3] = assay: Antifungal activity against Trichoderma hamatum; format: functional
Trichoderma koningii [4] = assay: Antifungal activity against Trichoderma koningii assessed as radial growth at 1% after 72 hrs by poison food technique of Flack relative to control; format: functional
Outline: (§1)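 Acetone stock added to molten sterilized PDA to final 0.5–7%, plated in 90 mm dishes with compound-free plates as control. Each plate was inoculated with a 9 mm disc from a 4-day-old culture, incubated at 25 ± 1 °C, and colony diameter measured at 24 h intervals. % inhibition = (control − treatment)/control × 100; three replicates averaged.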

Aspergillus niger [5] = assay: Antifungal activity against Aspergillus niger assessed as radial growth at 1% after 72 hrs by poison food technique of Flack relative to control; format: functional
Trichoderma koningii [6] = assay: Antifungal activity against Trichoderma koningii assessed as radial growth at 7% after 48 hrs by poison food technique of Flack relative to control; format: functional; outline: as §1
Trichoderma koningii [7] = assay: Antifungal activity against Trichoderma koningii assessed as radial growth at 5% after 48 hrs by poison food technique of Flack relative to control; format: functional; outline: as §1
Trichoderma hamatum [8] = assay: Antifungal activity against Trichoderma hamatum assessed as radial growth at 0.5% after 24 hrs by poison food technique of Flack relative to control; format: functional
Trichoderma hamatum [9] = assay: Antifungal activity against Trichoderma hamatum assessed as radial growth at 5% after 48 hrs by poison food technique of Flack relative to control; format: functional; outline: as §1
Trichoderma koningii [10] = assay: Antifungal activity against Trichoderma koningii assessed as radial growth at 1% after 48 hrs by poison food technique of Flack relative to control; format: functional; outline: as §1
Trichoderma hamatum [11] = assay: Antifungal activity against Trichoderma hamatum assessed as radial growth at 7% after 24 hrs by poison food technique of Flack relative to control; format: functional; outline: as §1
Aspergillus niger [12] = assay: Antifungal activity against Aspergillus niger assessed as radial growth at 0.5% after 48 hrs by poison food technique of Flack relative to control; format: functional
Trichoderma hamatum [13] = assay: Antifungal activity against Trichoderma hamatum assessed as radial growth at 1% after 48 hrs by poison food technique of Flack relative to control; format: functional
Trichoderma koningii [14] = assay: Antifungal activity against Trichoderma koningii assessed as radial growth at 7% after 72 hrs by poison food technique of Flack relative to control; format: functional; outline: as §1
Trichoderma koningii [15] = assay: Antifungal activity against Trichoderma koningii assessed as radial growth at 1% after 24 hrs by poison food technique of Flack relative to control; format: functional; outline: as §1
Aspergillus niger [16] = assay: Antifungal activity against Aspergillus niger assessed as radial growth at 5% after 24 hrs by poison food technique of Flack relative to control; format: functional
Trichoderma koningii [17] = assay: Antifungal activity against Trichoderma koningii assessed as radial growth at 5% after 72 hrs by poison food technique of Flack relative to control; format: functional; outline: as §1
Trichoderma koningii [18] = assay: Antifungal activity against Trichoderma koningii assessed as radial growth at 7% after 24 hrs by poison food technique of Flack relative to control; format: functional; outline: as §1
Trichoderma hamatum [19] = assay: Antifungal activity against Trichoderma hamatum assessed as radial growth at 5% after 24 hrs by poison food technique of Flack relative to control; format: functional; outline: as §1
Trichoderma koningii [20] = assay: Antifungal activity against Trichoderma koningii assessed as radial growth at 0.5% after 48 hrs by poison food technique of Flack relative to control; format: functional; outline: as §1
Trichoderma koningii [21] = assay: Antifungal activity against Trichoderma koningii assessed as radial growth at 5% after 24 hrs by poison food technique of Flack relative to control; format: functional; outline: as §1
Trichoderma koningii [22] = assay: Antifungal activity against Trichoderma koningii assessed as radial growth at 3% after 24 hrs by poison food technique of Flack relative to control; format: functional; outline: as §1
Trichoderma koningii [23] = assay: Antifungal activity against Trichoderma koningii assessed as radial growth at 0.5% after 24 hrs by poison food technique of Flack relative to control; format: functional; outline: as §1
Aspergillus niger [24] = assay: Antifungal activity against Aspergillus niger assessed as radial growth at 5% after 48 hrs by poison food technique of Flack relative to control; format: functional
Trichoderma hamatum [25] = assay: Antifungal activity against Trichoderma hamatum assessed as radial growth at 3% after 72 hrs by poison food technique of Flack relative to control; format: functional
Trichoderma hamatum [26] = assay: Antifungal activity against Trichoderma hamatum assessed as radial growth at 0.5% after 48 hrs by poison food technique of Flack relative to control; format: functional
Trichoderma hamatum [27] = assay: Antifungal activity against Trichoderma hamatum assessed as radial growth at 7% after 24 hrs by poison food technique of Flack; format: functional, organism-based
Outline: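 Poisoned-food method: acetone stock mixed into molten sterilized potato dextrose agar to final 0.5, 1, 3, 5 or 7%, poured into 90 mm plates. Plates were inoculated with a 9 mm mycelial disc from a 4-day-old pure culture and incubated at 25 ± 1 °C. Colony diameter (mm) was read every 24 h; mean of three replicates.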

Aspergillus niger [28] = assay: Antifungal activity against Aspergillus niger assessed as radial growth at 7% after 48 hrs by poison food technique of Flack relative to control; format: functional
Trichoderma hamatum [29] = assay: Antifungal activity against Trichoderma hamatum assessed as radial growth at 5% after 72 hrs by poison food technique of Flack relative to control; format: functional; outline: as §1
Trichoderma hamatum [30] = assay: Antifungal activity against Trichoderma hamatum assessed as radial growth at 3% after 24 hrs by poison food technique of Flack relative to control; format: functional
Aspergillus niger [31] = assay: Antifungal activity against Aspergillus niger assessed as radial growth at 3% after 24 hrs by poison food technique of Flack relative to control; format: functional
Trichoderma hamatum [32] = assay: Antifungal activity against Trichoderma hamatum assessed as radial growth at 1% after 72 hrs by poison food technique of Flack relative to control; format: functional
Trichoderma hamatum [33] = assay: Antifungal activity against Trichoderma hamatum assessed as radial growth at 7% after 72 hrs by poison food technique of Flack relative to control; format: functional; outline: as §1
Aspergillus niger [34] = assay: Antifungal activity against Aspergillus niger assessed as radial growth at 3% after 48 hrs by poison food technique of Flack relative to control; format: functional
Aspergillus niger [35] = assay: Antifungal activity against Aspergillus niger assessed as radial growth at 1% after 48 hrs by poison food technique of Flack relative to control; format: functional
Aspergillus niger [36] = assay: Antifungal activity against Aspergillus niger assessed as radial growth at 1% after 24 hrs by poison food technique of Flack relative to control; format: functional
Trichoderma koningii [37] = assay: Antifungal activity against Trichoderma koningii assessed as radial growth at 3% after 72 hrs by poison food technique of Flack relative to control; format: functional; outline: as §1
Trichoderma hamatum [38] = assay: Antifungal activity against Trichoderma hamatum assessed as radial growth at 7% after 48 hrs by poison food technique of Flack relative to control; format: functional; outline: as §1
Aspergillus niger [39] = assay: Antifungal activity against Aspergillus niger; format: functional
Trichoderma koningii [40] = assay: Antifungal activity against Trichoderma koningii assessed as radial growth at 3% after 48 hrs by poison food technique of Flack relative to control; format: functional; outline: as §1
Trichoderma hamatum [41] = assay: Antifungal activity against Trichoderma hamatum assessed as radial growth at 1% after 24 hrs by poison food technique of Flack relative to control; format: functional
Aspergillus niger [42] = assay: Antifungal activity against Aspergillus niger assessed as radial growth at 0.5% after 24 hrs by poison food technique of Flack relative to control; format: functional
Trichoderma hamatum [43] = assay: Antifungal activity against Trichoderma hamatum assessed as radial growth at 3% after 48 hrs by poison food technique of Flack relative to control; format: functional
Aspergillus niger [44] = assay: Antifungal activity against Aspergillus niger assessed as radial growth at 5% after 72 hrs by poison food technique of Flack relative to control; format: functional

MIC (Trichoderma hamatum [3]): 0.025 µg/mL (≈ 0.0824 µM)
MIC (Aspergillus niger [39]): 0.35 µg/mL (≈ 1.15 µM)
Structure (SMILES): CCOC(=O)C1=C(C)NC(=O)NC1c1ccc(N(C)C)cc1 (stereo not drawn)
inhibition (INH) (Trichoderma hamatum [1]): 0%
inhibition (INH) (Aspergillus niger [2]): 74.11%
inhibition (INH) (Trichoderma koningii [4]): 48.29%
inhibition (INH) (Aspergillus niger [5]): 46.4%
inhibition (INH) (Trichoderma koningii [6]): 87.09%
inhibition (INH) (Trichoderma koningii [7]): 87.09%
inhibition (INH) (Trichoderma hamatum [8]): 0%
inhibition (INH) (Trichoderma hamatum [9]): 93.38%
inhibition (INH) (Trichoderma koningii [10]): 48.38%
inhibition (INH) (Trichoderma hamatum [11]): 100%
inhibition (INH) (Aspergillus niger [12]): 41.66%
inhibition (INH) (Trichoderma hamatum [13]): 0%
inhibition (INH) (Trichoderma koningii [14]): 80%
inhibition (INH) (Trichoderma koningii [15]): 9.36%
inhibition (INH) (Aspergillus niger [16]): 100%
inhibition (INH) (Trichoderma koningii [17]): 79.15%
inhibition (INH) (Trichoderma koningii [18]): 100%
inhibition (INH) (Trichoderma hamatum [19]): 84.2%
inhibition (INH) (Trichoderma koningii [20]): 9.67%
inhibition (INH) (Trichoderma koningii [21]): 100%
inhibition (INH) (Trichoderma koningii [22]): 84%
inhibition (INH) (Trichoderma koningii [23]): 4%
inhibition (INH) (Aspergillus niger [24]): 87.5%
inhibition (INH) (Trichoderma hamatum [25]): 73.04%
inhibition (INH) (Trichoderma hamatum [26]): 0%
Activity (Trichoderma hamatum [27]): Active
inhibition (INH) (Aspergillus niger [28]): 100%
inhibition (INH) (Trichoderma hamatum [29]): 86.83%
inhibition (INH) (Trichoderma hamatum [30]): 77.38%
inhibition (INH) (Aspergillus niger [31]): 100%
inhibition (INH) (Trichoderma hamatum [32]): 0%
inhibition (INH) (Trichoderma hamatum [33]): 93.82%
inhibition (INH) (Aspergillus niger [34]): 75%
inhibition (INH) (Aspergillus niger [35]): 47.25%
inhibition (INH) (Aspergillus niger [36]): 42.85%
inhibition (INH) (Trichoderma koningii [37]): 59.58%
inhibition (INH) (Trichoderma hamatum [38]): 96.38%
inhibition (INH) (Trichoderma koningii [40]): 64.51%
inhibition (INH) (Trichoderma hamatum [41]): 0%
inhibition (INH) (Aspergillus niger [42]): 38.28%
inhibition (INH) (Trichoderma hamatum [43]): 75.31%
inhibition (INH) (Aspergillus niger [44]): 88.42%

MIC (Trichoderma hamatum [3]): 0.025 µg/mL (≈ 0.0905 µM)
MIC (Aspergillus niger [39]): 0.35 µg/mL (≈ 1.27 µM)
Structure (SMILES): CCOC(=O)C1=C(C)NC(=S)NC1c1ccccc1 (stereo not drawn)
inhibition (INH) (Trichoderma hamatum [1]): 0%
inhibition (INH) (Aspergillus niger [2]): 36.36%
inhibition (INH) (Trichoderma koningii [4]): 0%
inhibition (INH) (Aspergillus niger [5]): 0%
inhibition (INH) (Trichoderma koningii [6]): 90.96%
inhibition (INH) (Trichoderma koningii [7]): 87.34%
inhibition (INH) (Trichoderma hamatum [8]): 17.13%
inhibition (INH) (Trichoderma hamatum [9]): 93%
inhibition (INH) (Trichoderma koningii [10]): 0%
inhibition (INH) (Trichoderma hamatum [11]): 100%
inhibition (INH) (Aspergillus niger [12]): 0%
inhibition (INH) (Trichoderma hamatum [13]): 18.65%
inhibition (INH) (Trichoderma koningii [14]): 84.42%
inhibition (INH) (Trichoderma koningii [15]): 0%
inhibition (INH) (Aspergillus niger [16]): 33.33%
inhibition (INH) (Trichoderma koningii [17]): 79.82%
inhibition (INH) (Trichoderma koningii [18]): 91.34%
inhibition (INH) (Trichoderma hamatum [19]): 89.18%
inhibition (INH) (Trichoderma koningii [20]): 0%
inhibition (INH) (Trichoderma koningii [21]): 89.2%
inhibition (INH) (Trichoderma koningii [22]): 56.03%
inhibition (INH) (Trichoderma koningii [23]): 0%
inhibition (INH) (Aspergillus niger [24]): 54.54%
inhibition (INH) (Trichoderma hamatum [25]): 37.65%
inhibition (INH) (Trichoderma hamatum [26]): 8.81%
Activity (Trichoderma hamatum [27]): Active
inhibition (INH) (Aspergillus niger [28]): 100%
inhibition (INH) (Trichoderma hamatum [29]): 94.96%
inhibition (INH) (Trichoderma hamatum [30]): 67.13%
inhibition (INH) (Aspergillus niger [31]): 33.33%
inhibition (INH) (Trichoderma hamatum [32]): 0%
inhibition (INH) (Trichoderma hamatum [33]): 95.98%
inhibition (INH) (Aspergillus niger [34]): 47.81%
inhibition (INH) (Aspergillus niger [35]): 0%
inhibition (INH) (Aspergillus niger [36]): 0%
inhibition (INH) (Trichoderma koningii [37]): 62.71%
inhibition (INH) (Trichoderma hamatum [38]): 100%
inhibition (INH) (Trichoderma koningii [40]): 68.08%
inhibition (INH) (Trichoderma hamatum [41]): 47.78%
inhibition (INH) (Aspergillus niger [42]): 0%
inhibition (INH) (Trichoderma hamatum [43]): 67.62%
inhibition (INH) (Aspergillus niger [44]): 55.63%
